In test [1] the test system is Jurkat. The experiment in a line: Inhibition of TNF-alpha-induced necroptosis in FADD-deficient human Jurkat T cells after 24 hrs. The class given is functional, cell-based. The essentials: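 FADD-deficient human Jurkat T cells at 5×10^5 cells/mL, 24 h at 37 °C, 5% CO2, with 10 ng/mL human TNF-α plus compound at eleven concentrations (0.030–100 μM), each in duplicate. DMSO stocks diluted in DMSO; final DMSO 0.5%. Viability by luminescent ATP assay (CellTiter-Glo), expressed as signal with TNF-α plus compound over signal with compound alone. EC50 from the dose series.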

Test [2] relates to L929. The experiment in a line: Inhibition of TNF-alpha-induced necroptosis in […] assessed as cell viability at 30 uM after 24 hrs by ATP-based assessement method. Type of test: functional. The method in brief: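 L929 cells given 10 ng/mL human TNF-α for 24 h with compound at 30 μM. ATP-based viability, normalized to compound-only cells without stimulus (100%). N = 2, standard deviation.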

Test [3] has as its system L929. In words: Inhibition of zVAD-induced necroptosis in […] assessed as cell viability at 30 uM after 24 hrs by ATP-based assessement method. Type of test: functional. The method in brief:
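L929 cells treated 24 h with 100 μM zVAD.fmk as the necroptotic stimulus, compound at 30 μM. ATP-based viability, normalized to compound-only cells without stimulus (100%). N = 2, standard deviation.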

In test [4] the test system is Jurkat. The experiment in a line: Inhibition of TNF-alpha-induced necroptosis in FADD-deficient human Jurkat T cells assessed as cell viability at 30 uM after 24 hrs by ATP-based assessement method. Type of test: functional. The essentials:
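FADD-deficient Jurkat cells exposed 24 h to 10 ng/mL human TNF-α with compound at 30 μM. Viability by ATP-based luminescence, normalized to cells given compound without the necroptotic stimulus (set as 100%). N = 2, standard deviation.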

The test system of test [5] is Fibroblast. In words: Inhibition of TNFalpha and zVAD-induced necroptosis in SV40-transformed mouse adult lung fibroblasts assessed as cell viability at 30 uM after 24 hrs by ATP-based assessement method. Type of test: functional. The method in brief:
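SV40-transformed mouse adult lung fibroblasts stimulated 24 h with 10 ng/mL human TNF-α plus 100 μM zVAD.fmk, compound at 30 μM. ATP-based viability, normalized to compound-treated cells without stimulus (100%). N = 2, standard deviation.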

This is an account of results in ChEMBL document CHEMBL1140581, “Structure-activity relationship study of [1,2,3]thiadiazole necroptosis inhibitors” (Bioorg Med Chem Lett, 2007).

Molecules are shown by their SMILES. pEC50: −log10 of the molar value. Activity calls are given as the source filed them. The calls are words filed in the database; no cut-off is given here.

One may read the pEC50 as −log10 of the EC50, conventionally taken in molar units. For `Cc1c(S(=O)(=O)c2ccc(Cl)cc2)csc1C(=O)NCc1c(F)cccc1Cl`, in test [1], the pEC50 was < 4.00. Same read-out and setting: with `Cc1ncsc1C(=O)NCc1c(F)cccc1Cl` the figure was 4.70; with `Cc1ccsc1C(=O)NC(C)c1c(F)cccc1Cl` (stereo not given), 5.41; with `CC(C)(NC(=O)c1snnc1C1CC1)c1c(F)cccc1Cl`, < 4.00. Regarding `CN1C(=O)N[C@H](Cc2c[nH]c3c(Cl)cccc23)C1=O`, the outcome in test [2], in test [3], in test [4] and in test [5] was Active. `Cc1nnsc1C(=O)N(C)Cc1c(F)cccc1Cl` showed a negative logarithm of the EC50 (pEC50) in test [1] of 4.96. On the same count and under the same terms, in the case of `O=C(NCc1ncccc1F)c1snnc1C1CC1` it was 5.02; in that of `O=C(NCc1ccccc1F)c1snnc1C1CC1`, 5.82; in that of `O=C(NCc1c(F)cccc1F)c1snnc1C1CC1`, 5.82.

For the compound `Cc1nc(C)c(C(=O)NCc2c(F)cccc2Cl)s1`, the pEC50 in test [1] is < 4.00.

`COc1ccc([C@H]2C3CCc4ccc(OC)cc4C3=NN2C(C)=O)cc1` (stereo not given in full): the outcome in test [2] and in test [4] was Active. Besides, the result in test [3] was inactive. Compound `Cc1ccc(C(=O)NCc2c(F)cccc2Cl)s1` had a pEC50 in test [1] of 5.41. The compound `O=C(NCc1ccccn1)c1snnc1C1CC1` had a pEC50 in test [1] of 4.40. On the same count and under the same terms, in the case of `O=C(NCc1c(F)cccc1Cl)c1snnc1C1CCCC1` it was 5.72; in that of `Cc1cccc(Cl)c1CNC(=O)c1snnc1C1CC1`, 5.00. On the same count and under the same terms, with `O=C(NCc1c(F)cccc1Cl)c1snnc1C1CC1` the figure was 6.30; with `O=C(NCc1c(F)cccc1Cl)c1sccc1C1CC1`, 5.29; with `O=C(NCc1c(Cl)cccc1Oc1ccccc1)c1snnc1C1CC1`, < 4.00.

Consider `C[C@@H](NC(=O)c1snnc1C1CC1)c1c(F)cccc1Cl`, for which the pEC50 in test [1] was < 4.00. As to `CCCCC(NC(=O)c1snnc1C1CC1)c1c(F)cccc1Cl` (stereo not given), in test [1], the pEC50 was < 4.00. Still for that read-out and setting: in the case of `O=C(NCc1c(F)cccc1Cl)c1snnc1C1CCC1` it was 6.22. Still for that read-out and setting: with `Cc1nc(-c2ccc(Cl)cc2)sc1C(=O)NCc1c(F)cccc1Cl` the figure was < 4.00; with `Cc1nnccc1C(=O)NCc1c(F)cccc1Cl`, < 4.00; with `Cc1c(C#N)csc1C(=O)NCc1c(F)cccc1Cl`, 5.92. The same measure, in the same setting: with `Cc1nnsc1C(=O)NCc1c(F)cccc1Cl` the figure was 6.00. `O=C(NCc1c(F)cccc1Cl)c1cccs1` had a pEC50 in test [1] of 5.03.

As for `O=C(NCc1c(F)cccc1Cl)c1snnc1-c1ccccc1`, the pEC50 in test [1] is < 4.00. On the same count and under the same terms, with `O=C(NCc1c(Cl)cccc1Cl)c1snnc1C1CC1` the figure was 5.22. Still for that read-out and setting: in the case of `COc1ccccc1CNC(=O)c1snnc1C` it was < 4.00. In turn, `CC(NC(=O)c1snnc1C1CC1)c1c(F)cccc1Cl` (stereo not given) showed a pEC50 in test [1] of 6.40. The compound `Cc1csc(C(=O)NCc2c(F)cccc2Cl)c1` had a negative logarithm of the EC50 (pEC50) in test [1] of 5.43. The same measure, in the same setting: in the case of `Cc1ccoc1C(=O)NCc1c(F)cccc1Cl` it was 4.89; in that of `N#Cc1cccc(Cl)c1CNC(=O)c1snnc1C1CC1`, < 4.00.

Take `C[C@H](NC(=O)c1snnc1C1CC1)c1c(F)cccc1Cl`: the outcome in test [2], in test [4] and in test [5] was Active. The result in test [3] was inactive. Moreover, the negative logarithm of the EC50 (pEC50) in test [1] is 6.55. Take `Cc1ccccc1CNC(=O)c1snnc1C`: the pEC50 in test [1] was 4.57. Still for that read-out and setting: in the case of `Fc1cccc(Cl)c1CNCc1snnc1C1CC1` it was < 4.00; in that of `CCOc1ccsc1C(=O)NCc1c(F)cccc1Cl`, < 4.00.

Consider `O=C(NCc1c(F)cccc1C(F)(F)F)c1snnc1C1CC1`, for which, in test [1], the pEC50 was < 4.00. The same measure, in the same setting: in the case of `O=C(NCc1c(F)cccc1Cl)c1sccc1Cl` it was 5.02; in that of `O=C(NC(=O)c1c(F)cccc1Cl)c1snnc1C1CC1`, < 4.00; in that of `CCCc1nnsc1C(=O)NCc1c(F)cccc1Cl`, 5.39. In test [1], `O=C(NCc1c(F)cccc1Cl)c1snnc1C1CCCCC1` showed a pEC50 of 5.22. The same measure, in the same setting: in the case of `O=C(NCc1c(F)ccc(Cl)c1F)c1snnc1C1CC1` it was 6.74; in that of `Cc1ncoc1C(=O)NCc1c(F)cccc1Cl`, < 4.00; in that of `O=C(NCc1c(F)ccc(F)c1Cl)c1snnc1C1CC1`, 6.28. Regarding `O=C(Nc1c(F)cccc1F)c1snnc1C1CC1`, the pEC50 in test [1] is < 4.00. Still for that read-out and setting: in the case of `Cc1ccsc1C(=O)NCc1c(F)cccc1Cl` it was 5.15; in that of `O=C(NC(c1ccccc1)c1c(F)cccc1Cl)c1snnc1C1CC1` (stereo not given), < 4.00. In turn, `Cc1csc(C(=O)NCc2c(F)cccc2Cl)c1Cl` had a pEC50 in test [1] of 5.41. Still for that read-out and setting: in the case of `CN(Cc1c(F)cccc1Cl)C(=O)c1snnc1C1CC1` it was 4.80; in that of `CC(C)c1nnsc1C(=O)NCc1c(F)cccc1Cl`, 6.24; in that of `Cc1c(Br)csc1C(=O)NCc1c(F)cccc1Cl`, 5.89. The same measure, in the same setting: with `O=C(NCc1cccc2ccccc12)c1snnc1C1CC1` the figure was < 4.00; with `O=C(NCCc1c(F)cccc1Cl)c1snnc1C1CC1`, 4.57. Still for that read-out and setting: with `CC(C)(C)c1nnsc1C(=O)NCc1c(F)cccc1Cl` the figure was 4.74; with `Cc1nnsc1C(=O)NCc1c(F)cccc1F`, 5.46.
